Measured values from paper PMC3580291 (Cell Calcium, 2013).
Where two headings read alike, the source gives them in different places.

How the values were obtained:
Orai3 = conditions: cited from earlier work
Orai2 = conditions: high concentrations (50 μM), compared with Orai1; cited from earlier work
STIM1/Orai1 currents = STIM1/Orai1 currents (Homo sapiens, UniProt Q96D31); assay: whole-cell patch-clamp of STIM1-mediated Orai1 currents in HEK293 cells; type: cell-based; conditions: for inhibition of maximally activated STIM1/Orai1 currents: whole cell inward current at −74 mV, HEK293; for kinetics of Orai1 current inhibition, slower than La^3+: relative to La^3+; for recovery of Orai1 currents upon wash-out: after full block by 10 μM, 4–5 min wash-out with 10 mM Ca^2+ solution
Sequence of STIM1/Orai1 currents (Q96D31 whole entry): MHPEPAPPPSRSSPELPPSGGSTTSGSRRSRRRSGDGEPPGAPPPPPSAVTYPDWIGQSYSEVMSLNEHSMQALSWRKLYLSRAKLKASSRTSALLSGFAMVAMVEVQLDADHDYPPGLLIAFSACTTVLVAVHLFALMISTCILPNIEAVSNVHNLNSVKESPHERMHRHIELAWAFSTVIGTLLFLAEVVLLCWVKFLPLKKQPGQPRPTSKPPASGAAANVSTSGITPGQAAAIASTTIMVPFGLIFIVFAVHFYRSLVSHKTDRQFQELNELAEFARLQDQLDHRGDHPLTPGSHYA
Sequence of STIM1/Orai1 currents (Q13586 23-685 partner): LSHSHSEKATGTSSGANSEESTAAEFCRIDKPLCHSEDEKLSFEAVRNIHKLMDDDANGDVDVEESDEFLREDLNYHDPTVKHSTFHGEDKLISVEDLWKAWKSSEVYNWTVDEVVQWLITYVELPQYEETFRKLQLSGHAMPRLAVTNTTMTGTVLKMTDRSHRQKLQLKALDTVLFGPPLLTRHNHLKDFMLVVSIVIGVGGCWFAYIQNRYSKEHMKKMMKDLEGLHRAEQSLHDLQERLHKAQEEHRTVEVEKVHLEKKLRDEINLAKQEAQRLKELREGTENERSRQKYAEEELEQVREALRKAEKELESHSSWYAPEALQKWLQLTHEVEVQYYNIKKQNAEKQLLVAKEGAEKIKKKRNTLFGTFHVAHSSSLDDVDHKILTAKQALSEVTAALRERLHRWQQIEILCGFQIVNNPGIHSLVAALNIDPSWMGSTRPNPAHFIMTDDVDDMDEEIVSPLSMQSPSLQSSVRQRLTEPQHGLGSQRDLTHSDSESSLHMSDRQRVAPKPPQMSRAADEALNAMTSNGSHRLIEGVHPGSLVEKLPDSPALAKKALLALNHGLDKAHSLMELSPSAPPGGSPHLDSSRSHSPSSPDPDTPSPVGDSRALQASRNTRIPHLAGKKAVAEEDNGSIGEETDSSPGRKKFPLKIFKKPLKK
Outline: (§1)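 HEK293 cells transfected with CFP-STIM1 plus YFP-Orai construct and recorded 24 h later. Whole-cell patch clamp at 20–24 °C with passive store depletion via a pipette containing (mM) 145 Cs methanesulfonate, 20 EGTA, 3.5 MgCl2, 8 NaCl, 10 HEPES, pH 7.2. Bath contained 10 mM CaCl2, pH 7.4. Ramps from −90 to +90 mV over 1 s, every 5 s, from 0 mV holding. Inward current taken at −74 mV. Leak correction used the initial trace or post-10 μM La3+ trace.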

Orai1 currents = conditions: cited from earlier work
CRAC currents = conditions: cited from earlier work
[1] = tested on: interleukin-2 (IL-2) production in lymphocytes; conditions: cited from earlier work
[2] = tested on: CRAC/SOC currents in RBL cells; conditions: 30 μM; cited from earlier work
STIM1/Orai3 currents = STIM1/Orai3 currents (Homo sapiens, UniProt Q9BRQ5); assay: whole-cell patch-clamp of STIM1-mediated Orai3 currents in HEK293 cells; type: cell-based; conditions: for inhibition of maximally activated STIM1/Orai3 currents: 10 μM, whole cell inward current at −74 mV, HEK293; for recovery of Orai3 currents upon wash-out: after full block by 10 μM, 4–5 min wash-out with 10 mM Ca^2+ solution
Outline: as §1

STIM1/Orai1 E106D = STIM1/Orai1 E106D (Homo sapiens, UniProt Q96D31, E106D); assay: whole-cell patch-clamp of STIM1-activated Orai1 E106D pore mutant currents; type: cell-based
Sequence of STIM1/Orai1 E106D (Q96D31 whole entry E106D): as the sequence (Q96D31 whole entry) above, with E106D counted along it
Sequence of STIM1/Orai1 E106D (Q13586 23-685 partner): as the sequence (Q13586 23-685 partner) above
Outline: as §1

L-type Ca^2+ channels = L-type Ca^2+ channels (Homo sapiens, UniProt Q13936); assay: whole-cell patch-clamp of L-type Ca2+ channel expressing HEK293 cells; type: cell-based; conditions: 10 μM
Sequence of L-type Ca^2+ channels (Q13936 1-2138 isoform Q13936-20): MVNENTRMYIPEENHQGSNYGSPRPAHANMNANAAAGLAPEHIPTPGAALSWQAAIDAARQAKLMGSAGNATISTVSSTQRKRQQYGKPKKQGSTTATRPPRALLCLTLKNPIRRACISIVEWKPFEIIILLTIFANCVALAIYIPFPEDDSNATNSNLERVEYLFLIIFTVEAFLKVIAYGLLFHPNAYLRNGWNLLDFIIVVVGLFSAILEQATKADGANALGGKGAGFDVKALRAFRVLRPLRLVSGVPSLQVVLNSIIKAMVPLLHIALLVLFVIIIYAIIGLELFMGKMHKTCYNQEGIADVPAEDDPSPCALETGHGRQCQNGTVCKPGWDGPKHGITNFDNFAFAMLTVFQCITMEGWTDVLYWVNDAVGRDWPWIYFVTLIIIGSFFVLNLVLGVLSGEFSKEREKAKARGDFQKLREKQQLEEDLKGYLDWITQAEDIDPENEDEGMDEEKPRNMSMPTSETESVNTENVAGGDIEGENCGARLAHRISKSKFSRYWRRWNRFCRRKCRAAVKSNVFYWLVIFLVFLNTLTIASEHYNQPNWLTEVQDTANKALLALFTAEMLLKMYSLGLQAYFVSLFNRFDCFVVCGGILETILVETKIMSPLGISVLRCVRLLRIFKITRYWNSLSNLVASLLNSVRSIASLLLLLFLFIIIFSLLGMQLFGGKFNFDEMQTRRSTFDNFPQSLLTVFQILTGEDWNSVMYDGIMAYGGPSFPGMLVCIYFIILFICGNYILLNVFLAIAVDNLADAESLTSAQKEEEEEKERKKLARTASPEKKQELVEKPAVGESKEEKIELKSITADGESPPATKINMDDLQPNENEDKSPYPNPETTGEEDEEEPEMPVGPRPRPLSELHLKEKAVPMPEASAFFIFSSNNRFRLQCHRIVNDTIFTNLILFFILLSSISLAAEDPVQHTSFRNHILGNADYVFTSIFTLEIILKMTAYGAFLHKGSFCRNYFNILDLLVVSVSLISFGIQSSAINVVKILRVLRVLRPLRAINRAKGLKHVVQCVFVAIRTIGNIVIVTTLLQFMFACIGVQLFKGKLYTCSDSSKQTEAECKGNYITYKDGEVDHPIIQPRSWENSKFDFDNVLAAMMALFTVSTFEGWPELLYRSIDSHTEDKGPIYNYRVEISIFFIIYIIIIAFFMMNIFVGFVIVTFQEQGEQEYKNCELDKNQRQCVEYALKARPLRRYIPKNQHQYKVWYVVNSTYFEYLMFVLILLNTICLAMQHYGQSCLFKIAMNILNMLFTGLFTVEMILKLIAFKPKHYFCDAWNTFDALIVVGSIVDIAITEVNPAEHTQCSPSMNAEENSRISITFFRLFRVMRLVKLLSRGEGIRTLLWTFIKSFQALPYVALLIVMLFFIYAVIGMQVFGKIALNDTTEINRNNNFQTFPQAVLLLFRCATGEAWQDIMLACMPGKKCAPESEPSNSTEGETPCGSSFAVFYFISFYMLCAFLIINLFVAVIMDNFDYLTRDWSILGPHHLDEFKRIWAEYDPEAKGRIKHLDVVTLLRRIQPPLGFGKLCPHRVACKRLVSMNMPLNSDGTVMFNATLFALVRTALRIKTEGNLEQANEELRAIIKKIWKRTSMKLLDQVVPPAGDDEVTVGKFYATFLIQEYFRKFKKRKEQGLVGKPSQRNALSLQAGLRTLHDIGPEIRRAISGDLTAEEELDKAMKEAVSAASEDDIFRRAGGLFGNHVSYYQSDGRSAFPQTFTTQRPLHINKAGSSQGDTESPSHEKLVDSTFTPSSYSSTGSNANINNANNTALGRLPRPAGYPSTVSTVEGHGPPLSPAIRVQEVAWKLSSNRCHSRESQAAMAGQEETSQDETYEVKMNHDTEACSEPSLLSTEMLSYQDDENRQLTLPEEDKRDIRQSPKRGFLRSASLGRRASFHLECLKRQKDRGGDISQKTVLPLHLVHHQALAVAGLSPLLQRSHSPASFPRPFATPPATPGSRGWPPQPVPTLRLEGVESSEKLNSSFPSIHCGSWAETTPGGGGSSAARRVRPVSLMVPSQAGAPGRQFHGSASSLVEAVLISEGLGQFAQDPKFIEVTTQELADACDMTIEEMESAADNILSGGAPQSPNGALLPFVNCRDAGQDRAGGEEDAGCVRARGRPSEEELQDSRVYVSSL
Sequence of L-type Ca^2+ channels (Q08289 whole entry partner): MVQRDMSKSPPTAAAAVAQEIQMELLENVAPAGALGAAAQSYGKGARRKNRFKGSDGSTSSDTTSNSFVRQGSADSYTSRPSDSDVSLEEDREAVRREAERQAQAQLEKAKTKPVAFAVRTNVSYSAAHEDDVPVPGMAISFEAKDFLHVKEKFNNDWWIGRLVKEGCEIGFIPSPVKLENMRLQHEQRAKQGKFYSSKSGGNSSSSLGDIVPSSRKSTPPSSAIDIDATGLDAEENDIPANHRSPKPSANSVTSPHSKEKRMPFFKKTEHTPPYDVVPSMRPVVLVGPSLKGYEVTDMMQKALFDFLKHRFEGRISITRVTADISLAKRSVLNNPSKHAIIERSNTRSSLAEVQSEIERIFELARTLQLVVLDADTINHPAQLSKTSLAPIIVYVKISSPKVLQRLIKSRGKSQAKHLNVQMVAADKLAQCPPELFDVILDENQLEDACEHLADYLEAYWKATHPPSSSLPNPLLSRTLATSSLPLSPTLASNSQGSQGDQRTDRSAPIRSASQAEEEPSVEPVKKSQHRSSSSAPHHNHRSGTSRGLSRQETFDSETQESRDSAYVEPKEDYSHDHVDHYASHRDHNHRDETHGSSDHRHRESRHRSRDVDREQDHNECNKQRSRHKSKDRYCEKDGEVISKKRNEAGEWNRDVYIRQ
Sequence of L-type Ca^2+ channels (P54289 25-1103 partner): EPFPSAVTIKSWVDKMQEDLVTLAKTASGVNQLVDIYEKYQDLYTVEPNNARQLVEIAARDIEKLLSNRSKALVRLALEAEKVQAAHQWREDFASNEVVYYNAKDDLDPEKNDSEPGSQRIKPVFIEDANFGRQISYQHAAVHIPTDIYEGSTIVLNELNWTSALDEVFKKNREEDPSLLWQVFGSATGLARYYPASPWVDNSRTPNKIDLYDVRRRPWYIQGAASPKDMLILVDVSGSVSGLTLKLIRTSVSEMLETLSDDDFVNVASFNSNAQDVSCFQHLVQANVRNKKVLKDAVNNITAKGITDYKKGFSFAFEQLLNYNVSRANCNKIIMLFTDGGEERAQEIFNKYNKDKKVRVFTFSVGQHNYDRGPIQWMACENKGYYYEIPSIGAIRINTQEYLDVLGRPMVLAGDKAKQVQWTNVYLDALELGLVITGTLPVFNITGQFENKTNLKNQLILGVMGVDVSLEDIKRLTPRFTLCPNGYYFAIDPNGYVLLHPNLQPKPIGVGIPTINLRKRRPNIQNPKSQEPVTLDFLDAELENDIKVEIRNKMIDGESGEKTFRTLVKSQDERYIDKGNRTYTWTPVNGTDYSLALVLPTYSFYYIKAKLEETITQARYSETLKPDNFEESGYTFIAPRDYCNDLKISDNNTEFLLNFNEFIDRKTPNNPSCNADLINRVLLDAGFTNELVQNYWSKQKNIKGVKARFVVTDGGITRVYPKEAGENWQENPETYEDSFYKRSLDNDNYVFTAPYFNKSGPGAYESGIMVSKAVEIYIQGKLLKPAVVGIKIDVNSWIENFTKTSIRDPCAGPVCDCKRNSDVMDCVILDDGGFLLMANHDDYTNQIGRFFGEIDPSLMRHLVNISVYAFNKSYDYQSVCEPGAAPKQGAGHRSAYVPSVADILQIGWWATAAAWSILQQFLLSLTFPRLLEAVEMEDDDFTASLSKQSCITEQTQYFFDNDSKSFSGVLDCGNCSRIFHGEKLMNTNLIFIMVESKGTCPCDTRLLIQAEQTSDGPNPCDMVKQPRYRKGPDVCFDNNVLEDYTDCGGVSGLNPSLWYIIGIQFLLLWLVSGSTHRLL

[3] = tested on: endogenous CRAC channels of RBL-2H3 cells; assay: whole-cell patch-clamp of endogenous CRAC currents in RBL-2H3 cells; type: cell-based, rat; conditions: 10 μM; passive store-depletion; −74 mV
Outline: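 RBL-2H3 cells grown in RPMI 1640 with 10% FBS, 1% penicillin–streptomycin and 1% L-glutamine at 37 °C, 5% CO2. Endogenous CRAC current activated by passive store depletion (20 mM EGTA pipette) in whole-cell mode. Inward current at −74 mV followed during perfusion of 10 μM test compound, with 10 μM La3+ as reference.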

HEK293 cells = type: cell-based
[4] = molecular target: 2-APB stimulated Orai3 currents (Homo sapiens, UniProt Q9BRQ5); assay: whole-cell patch-clamp of 2-APB stimulated Orai3 currents; type: cell-based
[5] = molecular target: STIM1-CFP/Orai1-YFP interaction (Homo sapiens, UniProt Q13586+Q96D31); assay: confocal FRET microscopy of STIM1/Orai1 coupling; type: cell-based; conditions: 10 μM after store-depletion by thapsigargin; HEK cells
Sequence of STIM1-CFP/Orai1-YFP interaction (Q96D31 whole entry): as the sequence (Q96D31 whole entry) above
Sequence of STIM1-CFP/Orai1-YFP interaction (Q13586 23-685): as the sequence (Q13586 23-685 partner) above
Outline: (§2)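 HEK293 cells transfected with CFP/YFP-tagged STIM1 and/or Orai1 and imaged 24 h later by confocal FRET microscopy with 457/488/514 nm laser lines. CFP, FRET and YFP images used about 900–1500 ms illumination. Crosstalk and cross-excitation factors were set per construct daily. Pixelwise corrected FRET (NFRET) was computed after background subtraction, limited to CFP:YFP molar ratio 1:10–10:1. Data given as mean ± S.E.M.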

CaV1.2 (L-type) = CaV1.2 (L-type) (Homo sapiens, UniProt Q13936); assay: selectivity profile, over-expressed ion channel; type: cell-based; conditions: Activity (IC50), antagonistic action; Human CaV1.2 (L-type)
[6] = molecular target: CFP-STIM1/YFP-STIM1 oligomerization (Homo sapiens, UniProt Q13586); assay: confocal FRET microscopy of STIM1 oligomerization; type: cell-based; conditions: 10 μM applied 5 min before store-depletion with 2 μM thapsigargin
Outline: as §2

rat-TRPV6 channels = rat-TRPV6 channels (Rattus norvegicus, UniProt Q9R186); assay: whole-cell patch-clamp of TRPV6 expressing HEK293 cells; type: cell-based; conditions: 10 μM, −74 mV
human lung mast cells = conditions: 3 μM; cited from earlier work
[7] = molecular target: STIM1/Orai1 D110/112/114A (Homo sapiens, UniProt Q96D31, D110A/D112A/D114A); type: cell-based; conditions: 10 μM
Sequence of STIM1/Orai1 D110/112/114A (Q96D31 whole entry D110A/D112A/D114A): as the sequence (Q96D31 whole entry) above, with D110A, D112A, D114A counted along it
Sequence of STIM1/Orai1 D110/112/114A (Q13586 23-685 partner): as the sequence (Q13586 23-685 partner) above

RBL mast cells = conditions: read-out: IC50 on RBL mast cells; cited from earlier work
[8] = tested on: STIM1 clustering in smooth muscle cells; conditions: cited from earlier work

NCCOB(c1ccccc1)c1ccccc1 [2-APB, 2-aminoethoxydiphenylborate]
effect on Orai3 currents (Orai3; 75 μM, independent of STIM1): robust current stimulation
effect on over-expressed Orai3 (Orai3): robustly stimulated
effect on over-expressed Orai2 (Orai2): less sensitive
effect on STIM1/Orai1 currents (STIM1/Orai1 currents; 75 μM): transient stimulation followed by a complete inhibition
effect on over-expressed Orai1 (Orai1 currents; high concentrations (50 μM)): robust block
effect on Orai1 currents (Orai1 currents; higher concentrations (>40 μM)): inhibit
effect on Orai1 currents (Orai1 currents; low concentrations (5 μM)): enhance
effect on CRAC currents (CRAC currents; concentrations higher than 10 μM): completely blocked
effect on CRAC currents (CRAC currents; low concentrations (1–5 μM)): enhanced

Cc1nnsc1C(=O)Nc1ccc(-n2nc(C(F)(F)F)cc2C(F)(F)F)cc1 [BTP2]
effect on interleukin-2 (IL-2) production in lymphocytes [1]: potently blocks

CC/C(=C(/CC)c1ccc(O)cc1)c1ccc(O)cc1 [DES, diethylstilbestrol, reference compound]
time to full blockade of STIM1-activated Orai1 currents (STIM1/Orai1 currents; 10 μM (Fig. 2B)): ≤ 50 s
inhibition of maximally activated STIM1/Orai1 currents (STIM1/Orai1 currents; 10 μM): full and rapid blockade
block of CRAC/SOC currents in RBL cells [2]: effective block

O=C(Nc1ccn(Cc2ccccc2Oc2ccccc2)n1)c1c(F)cccc1F [GSK-5503A, 2,6-difluoro-N-(1-(2-phenoxybenzyl)-1H-pyrazol-3-yl)benzamide]
kinetics of Orai1 current inhibition, slower than La^3+ (STIM1/Orai1 currents; 10 μM): 2.5 fold
inhibition of maximally activated STIM1/Orai1 currents (STIM1/Orai1 currents; 10 μM): complete Orai1 current inhibition
recovery of Orai1 currents upon wash-out (STIM1/Orai1 currents): not readily reversible
inhibition of maximally activated STIM1/Orai3 currents (STIM1/Orai3 currents): fully inhibited
recovery of Orai3 currents upon wash-out (STIM1/Orai3 currents): not readily reversible

O=C(Nc1ccn(Cc2ccc(O)cc2C(F)(F)F)n1)c1c(F)cccc1F [GSK-7975A, 2,6-difluoro-N-(1-(4-hydroxy-2-(trifluoromethyl)benzyl)-1H-pyrazol-3-yl)benzamide]
inhibition of STIM1-activated Orai1 E106D currents (STIM1/Orai1 E106D; 10 μM): no inhibition
inhibition of STIM1-mediated Orai1 E106D currents (STIM1/Orai1 E106D; 100 μM): substantially but not fully restored the inhibitory effect
inhibition of L-type Ca^2+ channel currents (L-type Ca^2+ channels): moderate inhibition
Hill coefficient, inhibition of Orai1 currents (STIM1/Orai1 currents): ~1
effect on Ca^2+-induced fast inactivation of STIM1/Orai1 (STIM1/Orai1 currents; 3 μM (Suppl. Fig. 1)): did not significantly increase inactivation
inhibition of CRAC currents upon intracellular application (STIM1/Orai1 currents; 10 μM intracellular application, data not shown): slight inhibition
inhibition of STIM1/Orai1 monovalent currents in divalent free (DVF) solution (STIM1/Orai1 currents; 10 μM, Na^+ as main charge carrier): fully blocked
kinetics of Orai1 current inhibition, slower than La^3+ (STIM1/Orai1 currents; 10 μM): 2.5 fold
inhibition of maximally activated STIM1/Orai1 currents (STIM1/Orai1 currents; 10 μM): complete Orai1 current inhibition
recovery of Orai1 currents upon wash-out (STIM1/Orai1 currents): not readily reversible
inhibition of RBL CRAC currents [3]: fully blocked
amount of Ca^2+ released from ER stores (HEK293 cells; 10 μM pre-incubation, stimulation by carbachol (CCH) or BHQ): not markedly altered
inhibition of endogenous store-operated Ca^2+ entry of HEK293 cells (HEK293 cells; pre-incubation with 10 μM, Fura-2): substantially inhibited
inhibition of maximally 2-APB stimulated Orai3 currents ([4]; 10 μM, 75 μM 2-APB): totally ineffective
inhibition of maximally 2-APB activated Orai3 currents ([4]; 100 μM): full inhibition
inhibition at 50 µM ([4]; read-out: inhibition of maximally 2-APB activated Orai3 currents): 50%
effect on FRET plateau representing STIM1/Orai1 interaction [5]: did not significantly alter
IC50 (CaV1.2 (L-type)): ~8 µM
effect on FRET increase (STIM1 oligomerization) upon store-depletion [6]: unaffected
Hill coefficient, inhibition of Orai3 currents (STIM1/Orai3 currents): ~1
inhibition of maximally activated STIM1/Orai3 currents (STIM1/Orai3 currents): fully inhibited
recovery of Orai3 currents upon wash-out (STIM1/Orai3 currents): not readily reversible
inhibition of TRPV6 currents (rat-TRPV6 channels): completely inhibited
Ca^2+ influx in human lung mast cells (human lung mast cells): significantly reduced
release of inflammatory mediators from human lung mast cells (human lung mast cells): significantly reduced
inhibition of STIM1-activated Orai1 D110/112/114A currents [7]: substantial inhibition almost comparable to that of wild-type Orai1

[La+3] [La^3+, reference compound]
inhibition of L-type Ca^2+ channel currents (L-type Ca^2+ channels): fully blocked
inhibition of maximally activated STIM1/Orai1 currents (STIM1/Orai1 currents; 10 μM): complete inhibition
inhibition of TRPV6 currents (rat-TRPV6 channels): fully blocked

COc1ccc(OC)c(-c2ccc(NC(=O)c3ccncc3F)cc2)c1 [Synta-66, N-(2′,5′-dimethoxy-[1,1′-biphenyl]-4-yl)-3-fluoroisonicotinamide, reference compound]
inhibition of maximally activated STIM1/Orai1 currents (STIM1/Orai1 currents; 10 μM): reduced Orai1 currents
IC50 (RBL mast cells): 1 to 3 µM
inhibition of maximally activated STIM1/Orai3 currents (STIM1/Orai3 currents): inhibited Orai3 currents at a similar rate to the GSK compounds
interference with STIM1 clustering [8]: does not interfere with STIM1 clustering
